The text below walks through data of ChEMBL document CHEMBL4130566, “χ-Space Screening of Dermorphin-Based Tetrapeptides through Use of Constrained Arylazepinone and Quinolinone Scaffolds” (ACS Med Chem Lett, 2017).

SMILES strings stand for the structures. Square brackets hold non-standard residues; d marks the D form. Peptide text beside a SMILES is read from it.

The target of experiment [1] is Mu-type opioid receptor (Homo sapiens, UniProt P35372). Kind of experiment: Binding affinity to Mu-type opioid receptor (unknown origin).
Sequence of Mu-type opioid receptor (Homo sapiens, UniProt P35372) (P35372 whole entry): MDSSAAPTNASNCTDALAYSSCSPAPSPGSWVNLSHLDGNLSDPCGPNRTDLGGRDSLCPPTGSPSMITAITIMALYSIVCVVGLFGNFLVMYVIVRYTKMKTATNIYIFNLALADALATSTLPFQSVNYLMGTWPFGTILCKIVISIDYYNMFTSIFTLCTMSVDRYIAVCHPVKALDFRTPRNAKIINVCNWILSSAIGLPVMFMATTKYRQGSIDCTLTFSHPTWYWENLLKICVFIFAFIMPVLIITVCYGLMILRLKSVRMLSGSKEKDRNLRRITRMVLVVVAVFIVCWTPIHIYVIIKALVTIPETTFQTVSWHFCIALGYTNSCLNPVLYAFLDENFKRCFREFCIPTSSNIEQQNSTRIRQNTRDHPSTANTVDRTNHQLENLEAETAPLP
For experiment [2], the target named is Delta-type opioid receptor (Homo sapiens, UniProt P41143). As to the kind of experiment: Binding affinity to delta-type opioid receptor (unknown origin).
Sequence of Delta-type opioid receptor (Homo sapiens, UniProt P41143) (P41143 whole entry): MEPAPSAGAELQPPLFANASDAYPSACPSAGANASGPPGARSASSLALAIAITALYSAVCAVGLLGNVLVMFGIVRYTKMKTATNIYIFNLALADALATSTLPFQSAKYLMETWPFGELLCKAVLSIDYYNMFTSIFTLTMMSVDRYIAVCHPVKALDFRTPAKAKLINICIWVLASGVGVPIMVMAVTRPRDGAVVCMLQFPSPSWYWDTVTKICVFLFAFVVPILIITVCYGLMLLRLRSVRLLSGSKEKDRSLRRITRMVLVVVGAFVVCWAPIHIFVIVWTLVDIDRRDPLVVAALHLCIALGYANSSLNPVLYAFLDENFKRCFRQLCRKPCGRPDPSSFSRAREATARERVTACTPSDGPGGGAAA
The target in experiment [3] is T1, Delta-type opioid receptor (Mus musculus, UniProt P32300). Kind of experiment: Agonist activity at delta-type opioid receptor in mouse vas deferens assessed as inhibition of electrically stimulated contractions. Type of experiment: functional. The procedure, abridged: (§1)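 Guinea pig ileum (GPI) serves as the MOP-representative tissue and mouse vas deferens (MVD) as the DOP-representative tissue. Values are reported as IC50.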
T1 sequence (P32300 whole entry): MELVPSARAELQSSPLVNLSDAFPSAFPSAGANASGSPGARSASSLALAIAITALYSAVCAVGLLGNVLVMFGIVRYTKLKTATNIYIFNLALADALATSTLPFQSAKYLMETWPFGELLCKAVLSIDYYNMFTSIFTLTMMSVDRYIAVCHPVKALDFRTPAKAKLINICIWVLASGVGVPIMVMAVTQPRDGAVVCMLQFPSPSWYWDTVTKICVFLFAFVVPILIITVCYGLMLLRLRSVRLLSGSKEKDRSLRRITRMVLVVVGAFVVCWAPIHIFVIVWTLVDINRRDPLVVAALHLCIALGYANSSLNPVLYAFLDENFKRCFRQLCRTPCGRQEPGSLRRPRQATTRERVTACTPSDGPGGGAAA

The target in experiment [4] is T2, Mu-type opioid receptor (Cavia porcellus, UniProt P97266). Kind of experiment: (§2) Agonist activity at mu-opioid receptor in guinea pig ileum assessed as inhibition of electrically induced contractions. Format: functional. The method in brief:
as §1

For another experiment, the species on record is Mus musculus. Kind of experiment: Selectivity ratio of IC50 for mouse FLAG-tagged delta-type opioid receptor expressed in HEK293 cell membranes to IC50 for mouse FLAG-tagged Mu-type opioid receptor expressed in HEK293 cell membranes. Format: cell-based.
Experiment [5] has as its target T1, Delta-type opioid receptor. Kind of experiment: Displacement of [125I]-Deltorphin II from mouse FLAG-tagged delta-type opioid receptor expressed in HEK293 cell membranes after 60 mins by gamma counting analysis. The procedure, abridged: (§3)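 Competitive radioligand displacement binding in HEK293 cells expressing MOP or DOP. The MOP-selective tracer is [125I]-DAMGO and the DOP-selective tracer is [125I]-Deltorphin II. Values are reported as IC50.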
In general terms: In a radioligand displacement assay an active substance lowers the binding of a labelled ligand.

Experiment [6] concerns the target Mu-type opioid receptor (Mus musculus, UniProt P42866). Kind of experiment: Displacement of [125I]-DAMGO from mouse FLAG-tagged Mu-type opioid receptor expressed in HEK293 cell membranes after 60 mins by gamma counting analysis. The procedure, abridged: as §3
The target of experiment [7] is Delta-type opioid receptor (Mus musculus) (UniProt P32300). Kind of experiment: Antagonist activity at delta-type opioid receptor in mouse vas deferens assessed as inhibition of DPDPE-induced electrically stimulated contractions. Format: functional.
Sequence of Delta-type opioid receptor (Mus musculus) (P32300 whole entry): as above
In experiment [8] the target is Mu-type opioid receptor (Cavia porcellus) (UniProt P97266). Kind of experiment: Antagonist activity at mu-opioid receptor in guinea pig ileum assessed as inhibition of TAPP-induced reduction in electrically stimulated contractions. Format: functional.
Sequence of Mu-type opioid receptor (Cavia porcellus) (P97266 whole entry): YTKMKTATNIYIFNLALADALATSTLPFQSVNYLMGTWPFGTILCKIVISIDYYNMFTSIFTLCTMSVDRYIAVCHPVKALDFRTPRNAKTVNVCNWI
The target is the same in experiment [9]. The description is as §2. Format: functional. The method in brief:
as §1

Experiment [10] has as its target T3, Mu-type opioid receptor (Rattus norvegicus, UniProt P33535). Kind of experiment: Displacement of [3H]-CTOP from Mu-type opioid receptor in Sprague-Dawley rat brain homogenate after 180 mins by scintillation counting.
For experiment [11], the target named is T1, Delta-type opioid receptor. Kind of experiment: Agonist activity at delta-type opioid receptor in ICR mouse vas deferens assessed as […] of electrically stimulated contractions after 3 mins post dose. Type of experiment: functional.
The target of experiment [12] is T2, Mu-type opioid receptor. As to the kind of experiment: Agonist activity at mu-opioid receptor in Hartley guinea pig ileum assessed as inhibition of electrically induced contractions after 3 mins post dose. Type of experiment: functional. The procedure, abridged: as §1
For experiment [13], the target named is T4, Delta-type opioid receptor (Rattus norvegicus, UniProt P33533). Kind of experiment: Displacement of [H][p-ClPhe4]-DPDPE from delta-type opioid receptor in Sprague-Dawley rat brain homogenates after 180 mins by scintillation counting.
T4 sequence (P33533 whole entry): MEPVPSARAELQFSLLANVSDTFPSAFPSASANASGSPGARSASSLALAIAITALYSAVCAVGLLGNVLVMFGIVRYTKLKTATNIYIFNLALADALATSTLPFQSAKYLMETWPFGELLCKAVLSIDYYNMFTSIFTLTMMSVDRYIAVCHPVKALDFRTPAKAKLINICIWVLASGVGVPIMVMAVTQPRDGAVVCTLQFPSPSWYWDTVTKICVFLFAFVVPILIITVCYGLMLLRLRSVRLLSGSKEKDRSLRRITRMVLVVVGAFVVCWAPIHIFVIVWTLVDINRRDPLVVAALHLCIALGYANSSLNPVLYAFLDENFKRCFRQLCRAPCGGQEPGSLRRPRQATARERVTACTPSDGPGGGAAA
For experiment [14], the target named is T4, Delta-type opioid receptor. Kind of experiment: Displacement of [3H][Ile5,6]-deltorphin II from delta-type opioid receptor in Sprague-Dawley rat brain membranes. Type of experiment: cell membranes, Membrane.
For experiment [15], the target named is T3, Mu-type opioid receptor. Kind of experiment: Displacement of [3H]naloxone from Mu-type opioid receptor in Sprague-Dawley rat brain membranes. Format: cell membranes, Membrane.

Sequence of Mu-type opioid receptor (Mus musculus, UniProt P42866) (P42866 whole entry): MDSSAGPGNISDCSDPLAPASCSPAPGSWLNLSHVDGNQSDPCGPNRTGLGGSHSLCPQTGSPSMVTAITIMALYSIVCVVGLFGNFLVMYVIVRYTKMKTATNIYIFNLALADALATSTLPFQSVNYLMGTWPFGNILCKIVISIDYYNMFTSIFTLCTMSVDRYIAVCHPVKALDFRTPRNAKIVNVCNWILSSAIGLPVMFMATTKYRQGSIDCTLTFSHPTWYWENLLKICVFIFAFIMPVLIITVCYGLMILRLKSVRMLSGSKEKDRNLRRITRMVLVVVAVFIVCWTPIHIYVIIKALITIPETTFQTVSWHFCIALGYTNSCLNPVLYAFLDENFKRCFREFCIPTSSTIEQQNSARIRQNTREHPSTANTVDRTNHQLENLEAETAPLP
T2 sequence (P97266 whole entry): as the sequence (P97266 whole entry) above
T3 sequence (P33535 whole entry): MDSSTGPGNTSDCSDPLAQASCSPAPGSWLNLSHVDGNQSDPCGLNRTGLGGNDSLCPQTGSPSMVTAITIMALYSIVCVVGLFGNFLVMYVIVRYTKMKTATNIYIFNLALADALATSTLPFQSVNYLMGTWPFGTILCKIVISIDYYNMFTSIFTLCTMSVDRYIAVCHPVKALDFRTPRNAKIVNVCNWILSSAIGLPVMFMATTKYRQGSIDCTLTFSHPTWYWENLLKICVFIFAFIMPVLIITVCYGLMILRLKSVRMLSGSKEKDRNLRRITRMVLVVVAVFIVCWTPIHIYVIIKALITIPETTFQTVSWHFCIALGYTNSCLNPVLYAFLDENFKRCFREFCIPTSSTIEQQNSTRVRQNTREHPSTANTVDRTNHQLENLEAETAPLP

The Ki is a measure of affinity in units of concentration, obtained from inhibition or displacement. Low values mean tighter binding, high ones weaker binding. In the case of `Cc1cc(O)cc(C)c1C[C@H](N)C(=O)N[C@H](CCCN=C(N)N)C(=O)N[C@H]1Cc2ccccc2CN(CC(N)=O)C1=O`, the Ki on Mu-type opioid receptor [1] stood at 0.15 nM; in [2], 0.6 nM.
A word on the IC50: it is the concentration that inhibits the measured activity by half. Regarding `Cc1cc(O)cc(C)c1C[C@H](N)C(=O)N[C@H](CCCNC(=N)N)C(=O)N[C@H]1Cc2ccc3ccccc3c2CN(CC(N)=O)C1=O`, the IC50 came out at 114 nM in [3], 21.4 nM at Mu-type opioid receptor [4], 153 nM in experiment [5] and 2.19 nM at Mu-type opioid receptor [6]. In addition, the Ratio IC50 in the experiment filed under Mus musculus was determined as 70.
With `Cc1cc(O)cc(C)c1C[C@H](N)C(=O)N[C@H](C)C(=O)N[C@H]1Cc2cc3ccccc3cc2CN(CC(N)=O)C1=O`, the Ke in [7] amounted to 360 nM; in [8], 5.53 nM.
Turning to `C[C@@H](NC(=O)[C@@H](N)Cc1ccc(O)cc1)C(=O)N[C@@H](Cc1ccccc1)C(=O)NCC(=O)N[C@@H](Cc1ccc(O)cc1)C(=O)N1CCC[C@H]1C(=O)N[C@@H](CO)C(N)=O` [DERMORPHIN], on Mu-type opioid receptor [4], the IC50 was 1.06 nM.
Regarding `Cc1cc(O)cc(C)c1C[C@H](N)C(=O)N[C@H](C)C(=O)N[C@H]1Cc2c(ccc3ccccc23)CN(CC(N)=O)C1=O`, the IC50 in experiment [3] worked out at 0.86 nM; at Mu-type opioid receptor [4] it was 1.13 nM; in [5], 2.07 nM; at Mu-type opioid receptor [6], 0.39 nM. Also, the Ratio IC50 in the experiment listed under Mus musculus was found to be 5.
`Cc1cc(O)cc(C)c1C[C@H](N)C(=O)N[C@H](CCCNC(=N)N)C(=O)N[C@H]1Cc2ccccc2N(CC(N)=O)C1=O`: the IC50 was determined as 90.5 nM in experiment [3], 630 nM in experiment [5] and 1.62 nM at Mu-type opioid receptor [6]. Further, the IC35 in experiment [9] was 33.7 nM. Moreover, in the experiment listed under Mus musculus, the Ratio IC50 is 389.
The term IC25 denotes the concentration needed for an effect of 25%. With `Cc1cc(O)cc(C)c1C[C@H](N)C(=O)N[C@H](CCCNC(=N)N)C(=O)N[C@H]1Cc2ccc(Br)cc2CN(CC(N)=O)C1=O`, the IC50 in [3] turned out to be 8.51 nM; in [5] it was 60.7 nM; at Mu-type opioid receptor [6] it was 0.76 nM. For the same compound, the IC25 in experiment [9] stood at 22 nM. In the experiment filed under Mus musculus, the Ratio IC50 was 80.
On to `Cc1cc(O)cc(C)c1C[C@H](N)C(=O)N[C@H](CCCNC(=N)N)C(=O)N[C@H]1Cc2c(ccc3ccccc23)CN(CC(N)=O)C1=O`, for which the IC50 is 1.42 nM in experiment [3], 0.252 nM on Mu-type opioid receptor [4], 1 nM in experiment [5] and 0.33 nM on Mu-type opioid receptor [6]. In addition, the Ratio IC50 in the experiment filed under Mus musculus is 3.
On to `C[C@@H](NC(=O)[C@@H](N)Cc1ccc(O)cc1)C(=O)N[C@@H](Cc1ccccc1)C(=O)NCC(N)=O` (H-Y[dA]FG-NH2), for which the IC50 at Mu-type opioid receptor [10] is 36.7 nM; in experiment [11] it was 263 nM; at Mu-type opioid receptor [12], 35 nM; in [13], 1250 nM.
As to `Cc1cc(O)cc(C)c1C[C@H](N)C(=O)N[C@H](C)C(=O)N[C@H]1Cc2ccc3ccccc3c2CN(CC(N)=O)C1=O`, the Ke is 306 nM in experiment [7] and 2.88 nM in experiment [8]. In addition, the Ratio IC50 in the experiment filed under Mus musculus was determined as 94. The figures for the IC50 (in experiment [5]; at Mu-type opioid receptor [6]) were 167 nM and 1.78 nM, respectively.
Take `C[C@@H](NC(=O)[C@@H](N)Cc1ccc(O)cc1)C(=O)N[C@H]1Cc2ccccc2CN(CC(N)=O)C1=O`: the IC50 came to 15.8 nM in experiment [14], 47.1 nM in experiment [3], 50.4 nM on Mu-type opioid receptor [4] and 34.4 nM at Mu-type opioid receptor [15].
For `Cc1cc(O)cc(C)c1C[C@H](N)C(=O)N(C)[C@H](C)C(=O)N[C@H]1Cc2c(ccc3ccccc23)CN(CC(N)=O)C1=O`, the IC50 in experiment [3] stood at 1.09 nM; on Mu-type opioid receptor [4], 0.43 nM; in experiment [5], 1.47 nM; on Mu-type opioid receptor [6], 0.35 nM. Also, in the experiment filed under Mus musculus, the Ratio IC50 was 4.
